The record followed here is ChEMBL document CHEMBL1141585, “5,5,6-Fused tricycles bearing imidazole and pyrazole 6-methylidene penems as broad-spectrum inhibitors of beta-lactamases” (Bioorg Med Chem, 2008).

In general, MIC refers to the lowest concentration found to suppress growth. A high value points to weaker potency. What is called pIC50 is −log10 of the IC50, conventionally taken in molar units. The ED50 is the dose that gives a 50% effect, or the effect in half of the subjects. High values mean weaker potency, low ones greater potency.

Assay [1] has as its system Enterobacter cloacae. Put plainly: Antimicrobial activity against Enterobacter cloacae GC 4142 expressing AmpC beta-lactamase after 18 to 24 hrs by broth microdilution method. Format: functional. Summed up: (§1)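 CLSI broth microdilution in Mueller–Hinton II broth. Serial dilutions of piperacillin alone or piperacillin plus inhibitor; inoculum 10⁵ CFU/ml. Piperacillin + tazobactam run as comparator. MIC read as endpoint.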

Assay [2] is described as follows: Inhibition of TEM1 beta-lactamase. Summed up:
(§2)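 Spectrophotometric β-lactamase inhibition assay (Bush method) with nitrocefin as substrate. Tazobactam standard included in each experiment. IC₅₀ derived by curve fitting.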

Assay [3] relates to Enterobacter cloacae. Put plainly: Antimicrobial activity against Enterobacter cloacae GC 6991 expressing AmpC beta-lactamase after 18 to 24 hrs by broth microdilution method. Format: functional. Put shortly:
as §1
On the technique in general: Dilution methods test growth across graded concentrations, often in twofold steps.

The subject of assay [4] is Escherichia coli. The assay is described as follows: Antibacterial efficacy against Escherichia coli LSU 80-8 infected ip dosed CD1 mouse model. Format: functional. Put shortly:
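Female CD-1 mice, five per dose level, five dose levels per compound. Lethal intraperitoneal challenge (10–100 LD₅₀), then intravenous piperacillin alone or piperacillin plus inhibitor at a 4:1 (Pip:Inhibitor) ratio. Survival read at 7 days; ratios from three separate tests pooled; ED₅₀ by probit analysis.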

Assay [5] concerns Enterobacter cloacae. The assay is described as follows: Antimicrobial activity against Enterobacter cloacae GC 1475 expressing P99 beta-lactamase after 18 to 24 hrs by broth microdilution method. The assay is classed as functional. Summed up: as §1
For assay [6], the system named is Serratia marcescens. Put plainly: Antimicrobial activity against Serratia marcescens GC 1781 expressing Sme1 and AmpC beta-lactamase after 18 to 24 hrs by broth microdilution method. The assay is classed as functional. Summed up:
as §1

Assay [7] relates to Escherichia coli. Put plainly: Antimicrobial activity against Escherichia coli GC 2883 expressing OXA10 and PSE2 beta-lactamase after 18 to 24 hrs by broth microdilution method. The assay is classed as functional. Put shortly:
as §1

In assay [8] the test system is Escherichia coli. Put plainly: Antimicrobial activity against Escherichia coli GC 2253 expressing IRT2 beta-lactamase after 18 to 24 hrs by broth microdilution method. Format: functional. Put shortly: as §1
In assay [9] the test system is Escherichia coli. Put plainly: Antimicrobial activity against Escherichia coli GC 2203 after 18 to 24 hrs by broth microdilution method. Format: functional. Put shortly: as §1
Assay [10] relates to Escherichia coli. Put plainly: Antimicrobial activity against Escherichia coli GC 2920 expressing IRT2 beta-lactamase after 18 to 24 hrs by broth microdilution method. Format: functional. Summed up: as §1
Assay [11] relates to Escherichia coli. Put plainly: Antimicrobial activity against Escherichia coli GC 2805 expressing CcrA beta-lactamase after 18 to 24 hrs by broth microdilution method. Format: functional. Put shortly:
as §1

Assay [12] has as its system Enterobacter cloacae. Put plainly: Antimicrobial activity against Enterobacter cloacae GC 1477 expressing AmpC beta-lactamase after 18 to 24 hrs by broth microdilution method. Format: functional. Put shortly:
as §1

The test system of assay [13] is Escherichia coli. The assay is described as follows: Antimicrobial activity against Escherichia coli GC 2804 expressing imp beta-lactamase after 18 to 24 hrs by broth microdilution method. Format: functional. Put shortly: as §1
Assay [14] has as its system Staphylococcus aureus. Put plainly: Antimicrobial activity against Staphylococcus aureus GC 2216 after 18 to 24 hrs by broth microdilution method. Format: functional. Summed up: as §1
A short description of assay [15]: Inhibition of AmpC beta-lactamase. Summed up: as §2
Assay [16] has as its system Escherichia coli. The assay is described as follows: Antimicrobial activity against Escherichia coli GC 2905 expressing P99 beta-lactamase after 18 to 24 hrs by broth microdilution method. The assay is classed as functional. Put shortly: as §1
The test system of assay [17] is Stenotrophomonas maltophilia. The assay is described as follows: Antimicrobial activity against Stenotrophomonas maltophilia GC 1721 expressing L1 beta-lactamase after 18 to 24 hrs by broth microdilution method. Format: functional. Put shortly:
as §1

The subject of assay [18] is Serratia marcescens. Put plainly: Antimicrobial activity against Serratia marcescens GC 4132 expressing AmpC beta-lactamase after 18 to 24 hrs by broth microdilution method. Format: functional. Put shortly: as §1
The subject of assay [19] is Pseudomonas aeruginosa. Put plainly: Antimicrobial activity against Pseudomonas aeruginosa GC 1764 expressing AmpC beta-lactamase after 18 to 24 hrs by broth microdilution method. Format: functional. Summed up: as §1
The subject of assay [20] is Escherichia coli. Put plainly: Antimicrobial activity against Escherichia coli GC 2844 after 18 to 24 hrs by broth microdilution method. The assay is classed as functional. Put shortly:
as §1

Assay [21] deals with Escherichia coli. Put plainly: Antimicrobial activity against Escherichia coli GC 2847 expressing TEM1 beta-lactamase after 18 to 24 hrs by broth microdilution method. Format: functional. Put shortly: as §1
Assay [22] deals with Escherichia coli. Put plainly: Antimicrobial activity against Escherichia coli GC 2894 expressing AmpC beta-lactamase after 18 to 24 hrs by broth microdilution method. The assay is classed as functional. Put shortly: as §1
In assay [23] the test system is Escherichia coli. The assay is described as follows: Antimicrobial activity against Escherichia coli GC 2906 expressing Imi1 beta-lactamase after 18 to 24 hrs by broth microdilution method. Format: functional. Put shortly: as §1
Assay [24] is described as follows: Inhibition of Imi1 beta lactamase.

pIC50: −log10 of the molar value. The source made the active and inactive calls. The rule behind the calls is not given here. Some results are limits rather than exact numbers.

As for `C[C@]1(Cn2ccnn2)[C@H](C(=O)[O-])N2C(=O)C[C@H]2S1(=O)=O.[Na+]` [TAZOBACTAM SODIUM], the MIC in assay [1] was 64 mg/L; in assay [3] it was above 64 mg/L; in assay [5], 64 mg/L; in assay [6] it was 0.5 mg/L; in assay [7] it was 1 mg/L; in [8], 2 mg/L. In addition, the MIC in assay [9] is 1 mg/L; in [10], 4 mg/L; in [11] it was above 64 mg/L; in assay [12] it was above 64 mg/L; in assay [13], below 0.06 mg/L; in assay [14], 0.5 mg/L. Further, the MIC is 64 mg/L in assay [16]; above 64 mg/L in assay [17]; 64 mg/L in assay [18]; above 64 mg/L in assay [19]; 2 mg/L in assay [20]; 2 mg/L in assay [21]. Further, the MIC was found to be 32 mg/L in assay [22] and 2 mg/L in assay [23]. Besides, the figures for the pIC50 in assay [2] and in assay [15] were 7.00 and 4.08, respectively. In [4], this molecule showed an ED50 of 20 mg/kg. The result in assay [24] was inactive.

Turning to `O=C([O-])C1=CS[C@@H]2/C(=C\c3cn4c5c(sc4n3)CCCC5)C(=O)N12.[Na+]`, the minimum inhibitory concentration (MIC) in assay [1] came out at 8 mg/L; in assay [3], 16 mg/L; in [5] it was 8 mg/L; in assay [6], 1 mg/L; in assay [7], 2 mg/L; in [8], 16 mg/L. In addition, the MIC in assay [9] is 2 mg/L; in assay [10], 2 mg/L; in assay [11], above 64 mg/L; in assay [12] it was 32 mg/L; in assay [13], below 0.06 mg/L; in [14], below 0.06 mg/L. Further, the MIC in assay [16] is 4 mg/L; in [17], above 64 mg/L; in assay [18], 2 mg/L; in [19], 2 mg/L; in assay [20], 2 mg/L; in assay [21], 8 mg/L. The minimal inhibitory concentration (MIC) was found to be 4 mg/L in [22] and 2 mg/L in [23]. In addition, the pIC50 in assay [2] is 8.72; in [15], 9.21; in assay [24], 7.48. Further, it took a dose of 23.3 mg/kg to reach the 50% effect level in [4] (ED50).

As to `O=C([O-])C1=CS[C@@H]2/C(=C\c3cn4c5c(sc4n3)COCC5)C(=O)N12.[Na+]`, the MIC is 8 mg/L in [1]; 16 mg/L in [3]; 8 mg/L in assay [5]; 1 mg/L in assay [6]; 4 mg/L in assay [7]; 16 mg/L in assay [8]. For the same molecule, the MIC in assay [9] is 4 mg/L; in [10], 2 mg/L; in [11], above 64 mg/L; in assay [12], 16 mg/L; in [13], below 0.06 mg/L; in assay [14], 2 mg/L. Also, the minimum inhibitory concentration (MIC) in assay [16] was 8 mg/L; in assay [17], above 64 mg/L; in assay [18], 2 mg/L; in [19], 4 mg/L; in assay [20], 2 mg/L; in assay [21], 4 mg/L. The MIC in [22] and in assay [23] was 2 mg/L each time. In addition, the values for the pIC50 in [2], in assay [15] and in assay [24] were 8.55, 8.82 and 7.00, respectively. The ED50 in assay [4] worked out at 25.3 mg/kg.
